The values below come from PubChem BioAssay.

Experiment [1] in a line: inhibitors of TNFa-induced NFkB p65 translocation, primary screen, imaging, HUVEC, MLSMR starter and 10KST1 sets (AID 438;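 active = inhibition above 20% together with a positive visual image hit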;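 note: compound added about 3h40 before a 20 min TNFalpha stimulation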;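 for inhibition: signal is the nuclear over cytoplasmic p65 intensity ratio per well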). As to conditions: HUVEC TNFa-induced p65 nuclear translocation; cell count: measured here: nuclei count (cytotoxicity indicator), at 2.08 µM; inhibition: at 2 µM, stronger effect = higher value, 0% TNFa-plus-vehicle, 100% no-TNFa wells.
Experiment [2] is described as follows: inhibitors of mutant huntingtin aggregation, primary screen, imaging, exon1htt(103Q)mCFP cells, high-content imaging (AID 483;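 active = visual image review flags a hit and inhibition of aggregation exceeds 20%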;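 note: compound exposure lasted 3 days before fixation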;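 for nuclei count: percent of the per-plate median nuclei count of sample wells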). Conditions: exon1htt(103Q)mCFP cell line, aggregate imaging, at 2 µM; inhibition of aggregation: stronger effect = higher value; nuclei count: measured here: cell count, toxicity.
Experiment [3] in a line: inhibitors of E-selectin induction by TNFa, primary screen, imaging, HUVEC, immunofluorescence, MLSMR starter and 10KST1 sets (AID 487;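 active = visually confirmed hit in the image check and inhibition above 20%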;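 for inhibition: signal is fraction of cell area covered by stained E-selectin grains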;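 for nuclei count: 100% = median nuclei count of all wells on the same plate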). As to conditions: HUVEC TNFalpha-induced E-selectin immunofluorescence imaging, at 2 µM; inhibition: stronger effect = higher value; nuclei count: measured here: cell number, toxicity.
In experiment [4] the target is Voltage-gated potassium channel subunit beta-2 (Rattus norvegicus) (UniProt P62483). The experiment in a line: KvBeta enzyme negative modulators, primary screen, biochemical, NADPH fluorescence (AID 622;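 active = fluorescence slope higher than the sample average by over 3 SD, cut at about -0.22 in these data, passing the limit was not always enough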;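 note: slope of raw intensity against log time taken from 70 to 1610 s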). As to conditions: recombinant KvBeta, 4-cyanobenzaldehyde reduction, at 10 µM, stronger effect = higher value.
The target is the same in experiment [5]. In words: KvBeta positive modulators, primary screen, biochemical, NADPH fluorescence (AID 623;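 active = NADPH fluorescence slope more negative than the mean of all samples by about 3 SD, 99.7% confidence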;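 note: fluorescence intensity change per second fitted from 20 to 320 s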). Conditions: Recombinant KvBeta, NADPH fluorescence decrease slope, 10 min; at 10 µM; stronger effect = lower value.
Experiment [6] has as its target Muscarinic acetylcholine receptor M4 (Homo sapiens) (UniProt P08173). The experiment in a line: compounds altering M4/GIRK thallium flux, either direction, primary screen, M4 allosteric agonist project, cell-based, HEK293 M4/GIRK, BTC-AM (AID 625).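 Note: thallium influx through GIRK channels coupled to M4 in HEK293 cells with BTC-AM dye.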 As to conditions: at 10 µM, actives lie on both sides. The essentials:
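Assay system: HEK293 cells with M4 receptor and GIRK channels / Controls: carbachol and DMSO controls / Schedule: 1 h dye loading, 2 min kinetic read / Technique: kinetic fluorescence with BTC-AM dye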

Experiment [7] is described as follows: inhibitors of Sendai virus-induced IRF3 signaling, primary screen, TLR/RLR signaling modifier project, cell-based, Sendai virus stimulus, luciferase, 10K MLSCN set (AID 602276;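 active = inhibition at or above 50% at 10 µM; inactive = inhibition below 50%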;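 note: firefly luciferase from ISG56 promoter only with Renilla not read in this screen; 0% = Sendai virus plus DMSO and 100% = medium plus DMSO without virus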). As to conditions: HEK293 RL24 IRF3 luciferase reporter, at 10 µM, stronger effect = higher value. For orientation: In a reporter assay the amount or activity of a reporter protein is the signal.

Experiment [8] is described as follows: inhibitors of poly I:C-induced TLR3 signaling, primary screen, cell-based, poly I:C stimulus, luciferase, 10K MLSCN set (AID 602277;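 active = inhibition of the reporter signal at or above 50%; inactive = inhibition below 50%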). As to conditions: HEK293-TLR3 RL24 IRF3 luciferase reporter, at 10 µM, stronger effect = higher value.

As a reminder, the inhibition is the drop in the measured response relative to a control, in per cent.

Calls of active or inactive are those of the source.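 Rule for the calls, unless noted: active = fluorescence slope after compound addition differing from the mean of all tested samples at 99.7% confidence, mostly higher but some lower; inactive = the rest.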

Voltage-gated potassium channel subunit beta-2 (Rattus norvegicus), sequence (P62483 whole entry, looked up): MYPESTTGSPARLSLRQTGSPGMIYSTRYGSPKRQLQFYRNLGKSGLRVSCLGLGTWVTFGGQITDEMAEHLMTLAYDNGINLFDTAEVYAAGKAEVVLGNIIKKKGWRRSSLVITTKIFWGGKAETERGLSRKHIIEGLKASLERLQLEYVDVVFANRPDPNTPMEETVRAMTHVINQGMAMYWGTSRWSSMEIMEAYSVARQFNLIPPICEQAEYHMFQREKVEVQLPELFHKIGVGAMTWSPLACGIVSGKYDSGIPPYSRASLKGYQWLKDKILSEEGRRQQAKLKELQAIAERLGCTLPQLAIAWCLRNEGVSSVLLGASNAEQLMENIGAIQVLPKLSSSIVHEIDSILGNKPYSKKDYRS
Muscarinic acetylcholine receptor M4 (Homo sapiens), sequence (P08173 whole entry, looked up): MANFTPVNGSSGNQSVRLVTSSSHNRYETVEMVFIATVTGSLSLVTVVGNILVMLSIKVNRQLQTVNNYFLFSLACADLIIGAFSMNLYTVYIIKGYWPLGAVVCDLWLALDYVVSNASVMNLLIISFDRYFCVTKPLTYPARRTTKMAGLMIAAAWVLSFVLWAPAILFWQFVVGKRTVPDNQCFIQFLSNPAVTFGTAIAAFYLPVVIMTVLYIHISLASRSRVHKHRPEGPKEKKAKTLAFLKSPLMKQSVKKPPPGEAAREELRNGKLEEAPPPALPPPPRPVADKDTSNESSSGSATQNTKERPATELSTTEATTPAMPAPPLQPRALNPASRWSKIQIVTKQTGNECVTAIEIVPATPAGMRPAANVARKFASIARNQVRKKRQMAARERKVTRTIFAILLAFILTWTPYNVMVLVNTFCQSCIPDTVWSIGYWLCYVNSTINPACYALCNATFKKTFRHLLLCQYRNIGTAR

For the molecule `Cc1ccc(NCc2nnc(SCC(=O)N3CCCCC3)n2CC2CCCO2)c(C)c1` (centres undefined), the cell count in experiment [1] turned out to be 484. Moreover, the inhibition was 3.6% (inactive) in experiment [1], -63.1% (inactive) in experiment [3], 20.5% (inactive) in experiment [7] and 25.6% (inactive) in experiment [8]. The inhibition of aggregation in experiment [2] is -7.9% (inactive). Moreover, the nuclei count came to 95.1% in experiment [2] and 109% in experiment [3]. Also, the values for the fluorescence slope in experiment [4] and in experiment [6] were -0.534 (inactive) and 0.00508 (inactive), respectively. For the same molecule, the NADPH fluorescence slope in experiment [5] was -1.9e-05 (inactive).
For `Cc1nnc(SCc2cnc(-c3ccccc3)o2)[nH]c1=O`, the cell count in experiment [1] came to 332. Moreover, the inhibition in experiment [1] is -2.2% (inactive); in experiment [3], -82.5% (inactive); in experiment [7], 10.2% (inactive); in experiment [8], 12.4% (inactive). The inhibition of aggregation in experiment [2] is 12.4% (inactive). Moreover, the nuclei count in experiment [2] came out at 92.7%; in experiment [3], 118%. For the same molecule, the fluorescence slope in experiment [4] is -0.591 (inactive); in experiment [6], 0.00323 (inactive). Moreover, in experiment [5], the NADPH fluorescence slope is -1.9e-05 (inactive).
With `COc1ccc(-c2cc(C(=O)NCCc3ccccc3)no2)cc1OC`, the cell count in experiment [1] was found to be 364. In addition, the inhibition in experiment [1] is -23% (inactive); in experiment [3], -58.5% (inactive); in experiment [7], 7.88% (inactive); in experiment [8], -6.93% (inactive). Further, the inhibition of aggregation in experiment [2] is -2.1% (inactive). The nuclei count in experiment [2] amounted to 98.3%; in experiment [3] it was 105%. In addition, the fluorescence slope was -0.298 (inactive) in experiment [4] and 0.00599 (inactive) in experiment [6]. Moreover, the NADPH fluorescence slope in experiment [5] is -2.2e-05 (inactive).
In the case of `O=C(NCc1ccco1)c1cc2n(n1)C(C(F)(F)F)CC(c1ccc(F)cc1)N2` (centres undefined), the cell count in experiment [1] is 405. Moreover, the inhibition in experiment [1] is 6.5% (inactive); in experiment [3] it was 8.6% (inactive); in experiment [7], 3.11% (inactive); in experiment [8], 12.1% (inactive). The inhibition of aggregation in experiment [2] was -12.7% (inactive). For the same molecule, the nuclei count came out at 109% in experiment [2] and 103% in experiment [3]. In addition, the fluorescence slope in experiment [4] was -0.557 (inactive); in experiment [6] it was 0.00537 (inactive). Moreover, the NADPH fluorescence slope in experiment [5] is -7.3e-06 (inactive).
`CCCCCCNC(=O)Cc1c(O)c2ccccc2[nH]c1=O`: the cell count in experiment [1] turned out to be 342. The inhibition was 3.2% (inactive) in experiment [1], 20.8% (inactive) in experiment [3], 9.96% (inactive) in experiment [7] and 16.8% (inactive) in experiment [8]. Moreover, in experiment [2], the inhibition of aggregation was -12.8% (inactive). The nuclei count came to 122% in experiment [2] and 103% in experiment [3]. The fluorescence slope in experiment [4] was -0.354 (inactive); in experiment [6], 0.0051 (inactive). Besides, the NADPH fluorescence slope in experiment [5] is -5.1e-05 (inactive).
Take `Cc1cc(NC(=O)c2cnn3cccnc23)no1`: the cell count in experiment [1] came to 467. The inhibition in experiment [1] is 0.3% (inactive); in experiment [3], -33.8% (inactive); in experiment [7], -57.6% (inactive); in experiment [8], -124% (inactive). In addition, in experiment [2], the inhibition of aggregation is 3.3% (inactive). The nuclei count in experiment [2] stood at 104%; in experiment [3], 119%. For the same molecule, the fluorescence slope in experiment [4] is -0.613 (inactive); in experiment [6] it was 0.00996 (inactive). The NADPH fluorescence slope in experiment [5] is -4.3e-05 (inactive).
For `Cc1cnc(C(=O)Nc2ccc(-n3cnnn3)cc2)cn1`, the cell count in experiment [1] amounted to 508. The inhibition in experiment [1] was -16.7% (inactive); in experiment [3], 15.8% (inactive); in experiment [7] it was 10.3% (inactive); in experiment [8] it was -4.35% (inactive). The inhibition of aggregation in experiment [2] is -8.7% (inactive). For the same molecule, the nuclei count came to 95.2% in experiment [2] and 95.7% in experiment [3]. Moreover, the values for the fluorescence slope in experiment [4] and in experiment [6] were -0.513 (inactive) and 0.00454 (inactive), respectively. The NADPH fluorescence slope in experiment [5] was -5.9e-05 (inactive).
Consider `O=C(/C=N/O)Nc1cccnc1`, for which, in experiment [1], the cell count worked out at 351. In addition, the inhibition in experiment [1] was -10.2% (inactive); in experiment [3], 57.2% (inactive); in experiment [7], 21.9% (inactive); in experiment [8], 26.5% (inactive). For the same molecule, in experiment [2], the inhibition of aggregation is 17.5% (inactive). Besides, the nuclei count in experiment [2] came to 86%; in experiment [3] it was 98.5%. Also, the values for the fluorescence slope in experiment [4] and in experiment [6] were -0.552 (inactive) and 0.00502 (inactive), respectively. In addition, the NADPH fluorescence slope in experiment [5] was -2.2e-05 (inactive).
Turning to `c1ccc(OCCOc2ncnc3sccc23)cc1`, in experiment [1], the cell count is 395. Besides, the inhibition in experiment [1] is -22% (inactive); in experiment [3] it was -62.1% (inactive); in experiment [7], -2.1% (inactive); in experiment [8], -65.8% (inactive). Besides, the inhibition of aggregation in experiment [2] was -0.7% (inactive). The nuclei count amounted to 106% in experiment [2] and 125% in experiment [3]. Besides, the fluorescence slope in experiment [4] was -0.583 (inactive); in experiment [6], 0.00602 (inactive). Further, the NADPH fluorescence slope in experiment [5] is -5e-05 (inactive).
With `O=C(COC(=O)c1ccc(S(=O)(=O)Nc2ccccc2)cc1)NCCN1C(=O)CSC1=O`, the cell count in experiment [1] was found to be 396. The inhibition is -3.1% (inactive) in experiment [1], -88.8% (inactive) in experiment [3], 0.13% (inactive) in experiment [7] and 19.9% (inactive) in experiment [8]. Further, the inhibition of aggregation in experiment [2] is 2.9% (inactive). Further, the nuclei count came out at 105% in experiment [2] and 117% in experiment [3]. Also, the results for the fluorescence slope in experiment [4] and in experiment [6] were -0.372 (inactive) and 0.0079 (inactive), respectively. Moreover, the NADPH fluorescence slope in experiment [5] was -8.7e-05 (inactive).
Regarding `Cc1cc(NC(=O)c2ccccc2Oc2ccccc2)no1`, in experiment [1], the cell count amounted to 708. In addition, the inhibition in experiment [1] was -0.2% (inactive); in experiment [3] it was 23.9% (inactive); in experiment [7], 12.4% (inactive); in experiment [8] it was 9.02% (inactive). Besides, the inhibition of aggregation in experiment [2] is 23.9% (inactive). In addition, the nuclei count is 102% in experiment [2] and 101% in experiment [3]. In addition, the fluorescence slope in experiment [4] is -0.532 (inactive); in experiment [6], 0.00465 (inactive). In addition, in experiment [5], the NADPH fluorescence slope is -6.9e-05 (inactive).
Take `COC(=O)c1sc(NC(=O)c2ccoc2C)nc1C`: the cell count in experiment [1] was determined as 554. Besides, the inhibition in experiment [1] was -7.5% (inactive); in experiment [3], 15.5% (inactive); in experiment [7] it was -18.1% (inactive); in experiment [8], -76.5% (inactive). Also, the inhibition of aggregation in experiment [2] is 8.8% (inactive). Further, the nuclei count turned out to be 94.1% in experiment [2] and 98% in experiment [3]. In addition, the fluorescence slope is -0.557 (inactive) in experiment [4] and 0.00464 (inactive) in experiment [6]. Further, the NADPH fluorescence slope in experiment [5] was 8.6e-06 (inactive).
As for `CC1=CC=CC2=NC(=O)CC(C)(C(=O)N(CC(=O)NC(C)C)C3CCCC3)N12` (centres undefined), the cell count in experiment [1] is 668. The inhibition was -4.9% (inactive) in experiment [1], 71.9% (active) in experiment [3], 4.96% (inactive) in experiment [7] and 6.2% (inactive) in experiment [8]. Further, the inhibition of aggregation in experiment [2] is -31.9% (inactive). For the same molecule, the nuclei count in experiment [2] amounted to 107%; in experiment [3], 102%. In addition, the figures for the fluorescence slope in experiment [4] and in experiment [6] were -0.405 (inactive) and 0.00619 (inactive), respectively. For the same molecule, in experiment [5], the NADPH fluorescence slope was 6.3e-05 (inactive).
Consider `CCSc1nc(-c2ccc(OC)cc2)ccc1C#N`, for which, in experiment [1], the cell count amounted to 380. In addition, the inhibition in experiment [1] is 1.5% (inactive); in experiment [3] it was -44.4% (inactive); in experiment [7] it was 9.36% (inactive); in experiment [8], 7.27% (inactive). Further, the inhibition of aggregation in experiment [2] was -5.1% (inactive). Further, the nuclei count was 72.9% in experiment [2] and 101% in experiment [3]. For the same molecule, the fluorescence slope in experiment [4] was -0.551 (inactive); in experiment [6] it was 0.00795 (inactive). In addition, in experiment [5], the NADPH fluorescence slope was -1.9e-05 (inactive).
